Data: ChEMBL document CHEMBL1135716, “A three-dimensional quantitative structure-activity relationship study of heparin-binding epidermal growth factor shedding inhibitors using comparative molecular field analysis” (J Med Chem, 2002)
pIC50: −log10 of the molar value.

experiment: Heparin-binding epidermal growth factor (HB-EGF) shedding inhibition
How it was run: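 Cell-based shedding assay using HT-1080 fibrosarcoma transfectants that express human placental alkaline phosphatase-tagged HB-EGF. Cells were grown 24 h at 2×10^5/well in MEM with 10% FCS, washed, and preincubated 30 min with compound in MEM containing 1% DMSO. They were then stimulated with 60 nM TPA for 60 min. Supernatant was heated 10 min at 65 °C, then given p-nitrophenyl phosphate substrate (pH 9.8) for 2 h, and A405 was read. IC50 was taken from a concentration series.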

pIC50	SMILES
6.08	Cc1ccc(S(=O)(=O)N2Cc3ccccc3C[C@@H]2C(=O)NO)cc1
6.24	COc1ccc(S(=O)(=O)N2Cc3cc(NC(=O)[C@H](N)Cc4ccccc4)ccc3C[C@@H]2C(=O)NO)cc1
4.40	O=C(NO)[C@H]1Cc2nccnc2CN1S(=O)(=O)c1ccc(C(F)(F)F)cc1
5.82	O=C(NO)[C@H]1Cc2nccnc2CN1S(=O)(=O)c1ccc(-c2ccccc2)cc1
7.41	COCCCOc1ccc(S(=O)(=O)N2Cc3cc(N)ccc3C[C@@H]2C(=O)NO)cc1
5.17	COc1ccc(CCS(=O)(=O)N2Cc3nccnc3C[C@@H]2C(=O)NO)cc1
6.22	O=C(NO)[C@H]1Cc2nccnc2CN1S(=O)(=O)c1ccc(OCCCBr)cc1
6.00	Nc1ccc(Oc2ccc(S(=O)(=O)N3Cc4nccnc4C[C@@H]3C(=O)NO)cc2)cc1
6.20	CCCOc1ccc(S(=O)(=O)N2Cc3cc(O)c(O)cc3C[C@@H]2C(=O)NO)cc1
6.02	O=C(NO)[C@H]1Cc2nccnc2CN1S(=O)(=O)c1cccs1
6.96	O=C(NO)[C@H]1Cc2nccnc2CN1S(=O)(=O)c1ccc(Oc2cnccn2)cc1
6.59	CCCCOCCCOc1ccc(S(=O)(=O)N2Cc3nccnc3C[C@@H]2C(=O)NO)cc1
5.52	COCCc1ccc(S(=O)(=O)N2Cc3nccnc3C[C@@H]2C(=O)NO)s1
7.38	O=C(NO)[C@H]1Cc2ccccc2CN1S(=O)(=O)c1ccccc1
6.38	CCCCOc1ccc(S(=O)(=O)N2Cc3ccccc3C[C@@H]2C(=O)NO)cc1
6.55	COc1ccc(S(=O)(=O)N2Cc3ccccc3C[C@@H]2C(=O)NO)cc1

Further lines, the molecule ahead of its results:

SMILES	pIC50
CCOCCCOc1ccc(S(=O)(=O)N2Cc3cc(O)c(O)cc3C[C@@H]2C(=O)NO)cc1	6.68
NS(=O)(=O)c1ccc(-c2ccc(S(=O)(=O)N3Cc4ccccc4C[C@@H]3C(=O)NO)cc2)cc1	4.70
CC(C)COCCCOc1ccc(S(=O)(=O)N2Cc3nccnc3C[C@@H]2C(=O)NO)cc1	6.25
Cc1ccc(S(=O)(=O)N2Cc3cc(O)c(O)cc3C[C@@H]2C(=O)NO)s1	5.27
C=Cc1ccc(S(=O)(=O)N2Cc3nccnc3C[C@@H]2C(=O)NO)cc1	5.96
O=C(NO)[C@H]1Cc2nccnc2CN1S(=O)(=O)c1cccnc1	5.16
O=C(NO)[C@H]1Cc2nccnc2CN1S(=O)(=O)c1ccc(Oc2ccc(Oc3ccccc3)cc2)cc1	5.21
O=C(NO)[C@H]1Cc2nccnc2CN1S(=O)(=O)c1ccc([N+](=O)[O-])cc1	4.15
COc1ccc(S(=O)(=O)N2Cc3cc(O)c(O)cc3C[C@@H]2C(=O)NO)cc1	6.14
O=C(O)c1ccc(S(=O)(=O)N2Cc3nccnc3C[C@@H]2C(=O)NO)cc1	4.15
O=C(NO)[C@H]1Cc2cc(O)c(O)cc2CN1S(=O)(=O)c1ccc(-c2ccccc2)cc1	5.89
CCCCCC(=O)Nc1ccc(S(=O)(=O)N2Cc3nccnc3C[C@@H]2C(=O)NO)cc1	5.11
CCCOc1ccc(S(=O)(=O)N2Cc3nccnc3C[C@@H]2C(=O)NO)cc1	6.00
CS(=O)(=O)CCCOc1ccc(S(=O)(=O)N2Cc3nccnc3C[C@@H]2C(=O)NO)cc1	5.74
Nc1ccc2c(c1)CN(S(=O)(=O)c1ccc(Oc3ccccc3)cc1)[C@@H](C(=O)NO)C2	6.31
C#Cc1ccc(S(=O)(=O)N2Cc3nccnc3C[C@@H]2C(=O)NO)cc1	6.89
Nc1cccc(S(=O)(=O)N2Cc3ccccc3C[C@@H]2C(=O)NO)c1	5.96
O=C(NO)[C@H]1Cc2nccnc2CN1S(=O)(=O)c1ccc(OCCO)cc1	5.82
O=C(NO)[C@H]1Cc2cc(O)c(O)cc2CN1S(=O)(=O)c1cccs1	6.80

SMILES	pIC50
O=C(NO)[C@H]1Cc2cc(O)c(O)cc2CN1S(=O)(=O)c1ccc(OCCCc2ccccc2)cc1	6.00
O=C(NO)[C@H]1Cc2cc(O)c(O)cc2CN1S(=O)(=O)c1ccc(Oc2cnccn2)cc1	6.09
O=C(NO)[C@H]1Cc2nccnc2CN1S(=O)(=O)c1ccc(OCCCc2ccccc2)cc1	6.20
COc1ccc(S(=O)(=O)N2Cc3nccnc3C[C@@H]2C(=O)NO)cc1	6.46
CCOC(=O)COc1ccc(S(=O)(=O)N2Cc3nccnc3C[C@@H]2C(=O)NO)cc1	6.00
COc1ccc(S(=O)(=O)N2Cc3cc(N)ccc3C[C@@H]2C(=O)NO)cc1	6.72
Cc1ccc(S(=O)(=O)N2Cc3nccnc3C[C@@H]2C(=O)NO)cc1	5.57
CCCCCCS(=O)(=O)N1Cc2nccnc2C[C@@H]1C(=O)NO	5.36
Nc1ccc2c(c1)CN(S(=O)(=O)c1ccc(Oc3ncccn3)cc1)[C@@H](C(=O)NO)C2	5.35
CCOC(=O)CCCOc1ccc(S(=O)(=O)N2Cc3nccnc3C[C@@H]2C(=O)NO)cc1	5.96
O=C(NO)[C@H]1Cc2nccnc2CN1S(=O)(=O)c1ccc(Oc2ccncc2)cc1	6.47
CSCCCOc1ccc(S(=O)(=O)N2Cc3nccnc3C[C@@H]2C(=O)NO)cc1	7.00
Nc1ccc(S(=O)(=O)N2Cc3nccnc3C[C@@H]2C(=O)NO)cc1	5.74
O=C(NO)[C@H]1Cc2ccccc2CN1S(=O)(=O)c1cccs1	6.47
CN(C)CCCOc1ccc(S(=O)(=O)N2Cc3nccnc3C[C@@H]2C(=O)NO)cc1	4.74
COc1ccc(S(=O)(=O)N2Cc3cc(NC(=O)CN)ccc3C[C@@H]2C(=O)NO)cc1	6.55
COc1ccc(S(=O)(=O)N2Cc3cc(N(CC(=O)O)CC(=O)O)ccc3C[C@@H]2C(=O)NO)cc1	6.44
Cc1ccccc1S(=O)(=O)N1Cc2nccnc2C[C@@H]1C(=O)NO	4.92
CC(C)c1ccc(S(=O)(=O)N2Cc3ccccc3C[C@@H]2C(=O)NO)cc1	5.26
